Measurements: ChEMBL document CHEMBL1123854, “Dissociation of hypolipidemic and antiplatelet actions from adverse myotonic effects of clofibric acid related enantiomers” (J Med Chem, 1987)

How the values were obtained:
Rattus norvegicus [1] = species: Rattus norvegicus; assay: Serum cholesterol level in male Sprague-Dawley rats (fed with high cholesterol semisynthetic diet) after 4 days of treatment.; format: functional, organism-based
Procedure, shortened: (§1)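 Male Sprague-Dawley rats on a high-cholesterol semisynthetic diet for 1 week, then stratified-randomized into groups of six. Dosing was 0.3 mmol/kg twice daily by intragastric route in 0.25% methylcellulose for 1 week; controls received vehicle. Serum cholesterol was measured after 4 and 7 days of dosing. Values are mean ± SD of six rats.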

Rattus norvegicus [2] = species: Rattus norvegicus; assay: Serum cholesterol level in male Sprague-Dawley rats (fed with high cholesterol semisynthetic diet) after 7 days of treatment; format: functional, organism-based; procedure, shortened: as §1
Homo sapiens [3] = species: Homo sapiens; assay: Inhibition against platelet aggregation induced by arachidonic acid(AA) in vitro; format: functional
Procedure, shortened: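 Human platelet-rich plasma from drug-free volunteers; compound preincubated 1 min before arachidonic acid (300–500 μM, lowest level giving maximal transmittance change). Aggregation read by aggregometer over 4 min; IC50 for inhibition of maximal aggregation, mean ± SEM, n = 4–10 donors.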

Rattus norvegicus [4] = species: Rattus norvegicus; assay: Serum cholesterol level in male Sprague-Dawley rats (fed with high cholesterol semisynthetic diet)before the treatment.; format: functional, organism-based
Procedure, shortened: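 Male Sprague-Dawley rats fed a high-cholesterol semisynthetic diet for 1 week. Blood was drawn from the orbital plexus under ether anaesthesia before dosing (day -1) for serum cholesterol, which was used to stratify-randomize groups of six. Values are mean ± SD of six rats.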

Rattus norvegicus [5] = species: Rattus norvegicus; assay: Liver cholesterol level in male Sprague-Dawley rats (fed with high cholesterol semisynthetic diet) after 1 week of treatment.; format: functional
Procedure, shortened: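 Rats prefed high-cholesterol semisynthetic diet 1 week, then stratified by serum cholesterol into groups of six. Dosed 0.3 mmol/kg intragastrically twice daily in 0.25% methylcellulose for 1 week; controls got vehicle. Livers removed after exsanguination; cholesterol measured in lipid extracts. Mean ± SD, six rats.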

Homo sapiens [6] = species: Homo sapiens; assay: Inhibition against platelet aggregation induced by adenosine diphosphate (ADP) in vitro; format: functional
Procedure, shortened: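 Human platelet-rich plasma from drug-free volunteers; compound preincubated 1 min before ADP (1–3 μM, lowest level giving maximal transmittance change). Aggregation followed by aggregometer for 6 min; IC50 for inhibition of the second phase of maximal aggregation, mean ± SEM, n = 4–10 donors.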

Rattus norvegicus [7] = species: Rattus norvegicus; assay: Inhibition against chloride conductance in rat extensor digitorum longus(EDL) muscle fibers in vitro; format: functional
Procedure, shortened: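 Rat EDL fibres (Charles River Sprague-Dawley, normal diet) studied in vitro by square-pulse microelectrode method in normal and chloride-free medium at several drug concentrations. Chloride conductance = membrane conductance in normal minus chloride-free solution. Conductance–concentration curves fit to single-site binding equation by nonlinear least squares to give IC50 ± SD; 7–79 fibres from 2–16 muscles per concentration.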

Structure (SMILES) | Serum cholesterol (Rattus norvegicus [1]) [mg/dL] | Serum cholesterol (Rattus norvegicus [2]) [mg/dL] | IC50 (Homo sapiens [3]) [µM] | Serum cholesterol (Rattus norvegicus [4]) [mg/dL] | Liver cholesterol (Rattus norvegicus [5]) | IC50 (Homo sapiens [6]) [µM] | IC50 (Rattus norvegicus [7]) [µM]
C[C@@H](Oc1ccc(Cl)cc1)C(=O)O | 116 | 119 | 253 | 276 | 40.8 mg (g of tissue)-1 | 201 | > 230
CC[C@@H](Oc1ccc(Cl)cc1)C(=O)O | 158 | 184 | 721 | 275 | 34.8 mg (g of tissue)-1 | 686 | > 230
C[C@H](Oc1ccc(Cl)cc1)C(=O)O | 107 | 184 | 1120 | 279 | 45.4 mg (g of tissue)-1 | 998 | –
CC[C@H](Oc1ccc(Cl)cc1)C(=O)O | 174 | 193 | 1600 | 278 | 37.2 mg (g of tissue)-1 | 1180 | –
CC(C)(Oc1ccc(Cl)cc1)C(=O)O [CLOFIBRIC ACID] | 113 | 149 | > 4000 | 271 | 41.9 mg (g of tissue)-1 | 1240 | –
